ChEMBL document CHEMBL5724801, “EUbOPEN Chemogenomics Library - Multiplex” (2024)
Values joined by “and” are separate entries in the source; they are usually repeats but may differ in a detail not shown here. Identical values can stand only once.

Tested on: Fibroblast
Assay: Multiplex assay against human fibroblast
Assay type: toxicity, cell-based
Method in brief: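 Per cents of healthy-nucleus cells form the tubulin, mitochondrial-mass and membrane-permeability phenotype values. Live cells were stained at seeding with Hoechst33342, BioTracker Green Microtubule Cytoskeleton Dye, MitoTracker Red and Annexin V Alexa Fluor 680. After compound addition they were imaged on a CQ1 microscope at 37°C and 5% CO2, and CellPathfinder machine-learning gating split them into Hoechst high-intensity objects or normal cells, normal cells into healthy, pyknosed or fragmented nuclei, and pyknosed cells into mitotic or apoptotic.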

[1] = 12 h, 1 µM, compound concentration 1 uM
[2] = 12 h, 10 µM, compound concentration 10 uM
[3] = 24 h, 1 µM, compound concentration 1 uM
[4] = 24 h, 10 µM, compound concentration 10 uM
[5] = 48 h, 1 µM, compound concentration 1 uM
[6] = 48 h, 10 µM, compound concentration 10 uM

## CCn1cnc2c(-c3ccc(F)c(-c4ccc(S(=O)(=O)CC)cc4OC)c3)cnnc21 [DARIGABAT]
[1]
  Population Apoptotic (%): 6.38% and 17.39%
  Population Fragmented Nuclei (%): 14.08% and 9%
  Population Healthy Nuclei (%): 52.82% and 80.09%
  Population Hoechst High Intensity Objects (%): 0%
  Population Membrane Permeable-Phenotype (%): 4% and 1.78%
  Population Mitochondria Different-Phenotype (%): 14.67% and 11.24%
  Population Mitotic Cells (%): 93.62% and 82.61%
  Population Normal (%): 100%
  Population Tubulin-Different-Phenotype (%): 21.33% and 23.08%
  Total Cell Count: 142 and 211
[2]
  Population Apoptotic (%): 12.5% and 19.64%
  Population Healthy Nuclei (%): 48.7% and 72.25%
  Population Hoechst High Intensity Objects (%): 0%
  Population Membrane Permeable-Phenotype (%): 13.33% and 8.61%
  Population Mitochondria Different-Phenotype (%): 14.67% and 16.56%
  Population Mitotic Cells (%): 87.5% and 80.36%
  Population Normal (%): 100%
  Population Tubulin-Different-Phenotype (%): 54.67% and 72.85%
  Total Cell Count: 154 and 209
[3]
  Population Apoptotic (%): 11.11% and 23.08%
  Population Fragmented Nuclei (%): 13.37% and 6.44%
  Population Healthy Nuclei (%): 60.47% and 87.13%
  Population Hoechst High Intensity Objects (%): 0%
  Population Membrane Permeable-Phenotype (%): 0.96% and 3.41%
  Population Mitochondria Different-Phenotype (%): 9.62% and 6.82%
  Population Mitotic Cells (%): 88.89% and 76.92%
  Population Normal (%): 100%
  Population Tubulin-Different-Phenotype (%): 19.23% and 19.89%
  Total Cell Count: 172 and 202
[4]
  Population Apoptotic (%): 23.08% and 22.22%
  Population Healthy Nuclei (%): 57.56% and 78.38%
  Population Hoechst High Intensity Objects (%): 0%
  Population Membrane Permeable-Phenotype (%): 11.11% and 3.45%
  Population Mitochondria Different-Phenotype (%): 14.14% and 19.54%
  Population Mitotic Cells (%): 76.92% and 77.78%
  Population Normal (%): 100%
  Population Tubulin-Different-Phenotype (%): 52.53% and 70.69%
  Total Cell Count: 172 and 222
[5]
  Population Apoptotic (%): 28.57% and 56.25%
  Population Fragmented Nuclei (%): 13.07% and 8%
  Population Healthy Nuclei (%): 82.95% and 84%
  Population Hoechst High Intensity Objects (%): 0%
  Population Membrane Permeable-Phenotype (%): 1.37% and 1.79%
  Population Mitochondria Different-Phenotype (%): 19.18% and 6.55%
  Population Mitotic Cells (%): 71.43% and 43.75%
  Population Normal (%): 100%
  Total Cell Count: 176 and 200
[6]
  Population Apoptotic (%): 34.62% and 60%
  Population Healthy Nuclei (%): 68.28% and 85.52%
  Population Hoechst High Intensity Objects (%): 0%
  Population Membrane Permeable-Phenotype (%): 4.72% and 11.64%
  Population Mitochondria Different-Phenotype (%): 15.75% and 8.99%
  Population Mitotic Cells (%): 65.38% and 40%
  Population Normal (%): 100%
  Population Tubulin-Different-Phenotype (%): 34.65% and 64.55%
  Total Cell Count: 186 and 221

## CC(C)CC(=O)Nc1cncc(-c2ccc3[nH]nc(-c4nc5c(-c6cccc(F)c6)cncc5[nH]4)c3c2)c1 [LORECIVIVINT]
[1]
  Population Fragmented Nuclei (%): 12.2% and 10.34%
  Population Healthy Nuclei (%): 60.98% and 74.14%
  Population Hoechst High Intensity Objects (%): 0%
  Population Membrane Permeable-Phenotype (%): 6% and 10.08%
  Population Mitochondria Different-Phenotype (%): 10% and 9.3%
  Population Mitotic Cells (%): 95.45% and 62.96%
  Population Normal (%): 100%
  Population Pyknosed Nuclei (%): 26.83% and 15.52%
  Population Tubulin-Different-Phenotype (%): 36% and 44.19%
  Total Cell Count: 164 and 174
[2]
  Population Apoptotic (%): 37.84% and 20.2%
  Population Fragmented Nuclei (%): 10.38% and 7.03%
  Population Healthy Nuclei (%): 64.01% and 61.34%
  Population Hoechst High Intensity Objects (%): 0%
  Population Membrane Permeable-Phenotype (%): 14.59% and 9.38%
  Population Mitochondria Different-Phenotype (%): 4.86% and 2.08%
  Population Mitotic Cells (%): 62.16% and 79.8%
  Population Normal (%): 100%
  Population Pyknosed Nuclei (%): 25.61% and 31.63%
  Population Tubulin-Different-Phenotype (%): 37.84% and 36.46%
  Total Cell Count: 289 and 313
[3]
  Population Apoptotic (%): 12.9% and 25%
  Population Fragmented Nuclei (%): 14.37% and 8.2%
  Population Healthy Nuclei (%): 67.82% and 80.87%
  Population Hoechst High Intensity Objects (%): 0%
  Population Membrane Permeable-Phenotype (%): 6.78% and 12.84%
  Population Mitochondria Different-Phenotype (%): 5.08% and 2.7%
  Population Mitotic Cells (%): 87.1% and 75%
  Population Normal (%): 100%
  Population Pyknosed Nuclei (%): 17.82% and 10.93%
  Population Tubulin-Different-Phenotype (%): 34.75% and 50.68%
  Total Cell Count: 174 and 183
[4]
  Population Apoptotic (%): 40% and 21.83%
  Population Fragmented Nuclei (%): 10% and 5.2%
  Population Healthy Nuclei (%): 49.38% and 59.65%
  Population Hoechst High Intensity Objects (%): 0%
  Population Membrane Permeable-Phenotype (%): 13.29% and 10.37%
  Population Mitochondria Different-Phenotype (%): 2.53% and 0.41%
  Population Mitotic Cells (%): 60% and 78.17%
  Population Normal (%): 100%
  Population Pyknosed Nuclei (%): 40.62% and 35.15%
  Population Tubulin-Different-Phenotype (%): 37.97% and 34.02%
  Total Cell Count: 320 and 404
[5]
  Population Apoptotic (%): 16.67% and 32.43%
  Population Fragmented Nuclei (%): 16.43% and 12.15%
  Population Healthy Nuclei (%): 60.39% and 67.4%
  Population Hoechst High Intensity Objects (%): 0%
  Population Membrane Permeable-Phenotype (%): 8% and 13.93%
  Population Mitochondria Different-Phenotype (%): 9.6% and 4.92%
  Population Mitotic Cells (%): 83.33% and 67.57%
  Population Normal (%): 100%
  Population Pyknosed Nuclei (%): 23.19% and 20.44%
  Population Tubulin-Different-Phenotype (%): 32% and 47.54%
  Total Cell Count: 207 and 181
[6]
  Population Apoptotic (%): 46.41% and 43.05%
  Population Fragmented Nuclei (%): 10.67% and 7.39%
  Population Healthy Nuclei (%): 33.6% and 33.77%
  Population Hoechst High Intensity Objects (%): 0%
  Population Membrane Permeable-Phenotype (%): 8.73% and 10.16%
  Population Mitochondria Different-Phenotype (%): 5.56% and 1.56%
  Population Mitotic Cells (%): 53.59% and 56.95%
  Population Normal (%): 100%
  Population Pyknosed Nuclei (%): 55.73% and 58.84%
  Population Tubulin-Different-Phenotype (%): 17.46% and 26.56%
  Total Cell Count: 375 and 379
